Test results: ChEMBL document CHEMBL3286196 (J Med Chem, 2014)
The source made the active and inactive calls. The rule behind the calls is not given here.

Experiments:
[1] = test system: T1, Thioredoxin reductase 1, cytoplasmic (Rattus norvegicus), O89049 [U498C]; assay: Binding affinity to NADPH-reduced rat recombinant TrxR1 U498C mutant after 30 mins by SDS-PAGE
T1 sequence (whole entry): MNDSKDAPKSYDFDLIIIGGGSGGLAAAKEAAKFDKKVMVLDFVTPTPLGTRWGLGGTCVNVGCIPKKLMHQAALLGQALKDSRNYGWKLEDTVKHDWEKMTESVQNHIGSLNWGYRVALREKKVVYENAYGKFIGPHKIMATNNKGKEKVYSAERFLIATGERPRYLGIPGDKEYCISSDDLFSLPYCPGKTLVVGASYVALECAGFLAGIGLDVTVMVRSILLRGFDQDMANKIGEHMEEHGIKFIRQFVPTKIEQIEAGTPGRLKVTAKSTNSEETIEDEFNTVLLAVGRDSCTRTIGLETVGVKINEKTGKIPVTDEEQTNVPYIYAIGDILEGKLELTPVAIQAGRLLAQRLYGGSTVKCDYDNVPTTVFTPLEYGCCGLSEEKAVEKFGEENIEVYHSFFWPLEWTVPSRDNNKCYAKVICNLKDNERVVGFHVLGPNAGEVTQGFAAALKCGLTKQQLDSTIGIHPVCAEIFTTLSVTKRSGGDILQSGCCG
Summary of the method: (§1)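 Proteins were reduced, then incubated with the labelling compound for 30 min at room temperature. Samples were separated by SDS-PAGE. The gel was imaged by fluorescence and then stained with Coomassie Blue.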

[2] = species on record: Rattus norvegicus; assay: Binding affinity to NADPH-reduced rat recombinant wild type TrxR after 30 mins by SDS-PAGE; summary of the method: as §1
[3] = Cytotoxicity against human […] cells assessed as inhibition of proliferation after 48 hrs by MTT assay; assay type: functional, cell-based
[4] = test system: HL-60; assay: Cytotoxicity against human HL60 cells assessed as inhibition of proliferation after 48 hrs by MTT assay; assay type: functional, cell-based; conditions: HL-60, 48 h
[5] = test system: HL-60; assay: Cytotoxicity against human HL60 cells assessed as inhibition of proliferation after 72 hrs by MTT assay; assay type: functional, cell-based; conditions: HL-60, 72 h
[6] = test system: HepG2; assay: Cytotoxicity against human HepG2 cells assessed as inhibition of proliferation after 48 hrs by MTT assay; assay type: functional, cell-based; conditions: HepG2, 48 h
[7] = test system: HeLa; assay: Cytotoxicity against human HeLa cells assessed as inhibition of proliferation after 48 hrs by MTT assay; assay type: functional, cell-based

Row | SMILES | Activity [1] | Activity [2] | IC50 [3] | IC50 [4] | IC50 [5] | IC50 [6] | IC50 [7]
1 | Nc1ccc2c3c(cccc13)C(=O)N(CCCCCC(=O)Nc1ccc([As](O)O)cc1)C2=O | Active | Active | – | – | – | – | –
2 | Nc1ccc2c3c(cccc13)C(=O)N(CCCCCC(=O)Nc1ccc([As]3SCCCS3)cc1)C2=O | Active | inactive | – | – | – | – | –
3 | Nc1ccc([As](=O)(O)O)cc1 [ARSANILIC ACID] | – | – | > 10 µM | > 10 µM | > 10 µM | > 10 µM | > 10 µM
4 | O=[As][As+](=O)[O-] (centres undefined) [ARSENIC TRIOXIDE] | – | – | > 10 µM | 6.5 µM | 5.7 µM | > 10 µM | > 10 µM
